Twelve molecules from ChEMBL document CHEMBL3580648, “Dimeric Abietane Diterpenoids and Sesquiterpenoid Lactones from Teucrium viscidum” (J Nat Prod, 2015) can be followed below.

Counter-ions that a name gives are not always drawn.

One experiment relates to HepG2. Put plainly: Cytotoxic activity against human HepG2 cells by MTT method. It is filed as functional, cell-based. The procedure, abridged: (§1)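 MTT assay on the cancer cell line. IC50 taken as the concentration that cuts absorbance to 50% of control. Values are means of three independent experiments.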
For orientation: Formazan colour is commonly taken as a measure of viable cells.

The nature of experiment [1]: Inhibition of Saccharomyces cerevisiae alpha-glucosidase pre-incubated for 10 mins at 25 degC before addition of p-nitrophenyl-alpha-D-glucopyranoside substrate by UV absorption based assay. The procedure, abridged:
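Yeast α-glucosidase at 1.0 U/mL in 0.1 M K3PO4 buffer, pH 6.9, mixed with test compound in DMSO. Preincubated 10 min at 25 °C, then started with PNPG (5.0 mM solution in the same buffer). A405 was read at once and again after 5 min at 25 °C. ΔA was compared with a DMSO control to give % inhibition and IC50, as means of three independent experiments.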

Another experiment concerns HCT-116. Put plainly: Cytotoxic activity against human HCT116 cells by MTT method. In kind it is functional, cell-based. The procedure, abridged:
as §1

Experiment [2] can be described thus: Cytotoxic activity against human H460 cells by MTT method. Conditions: NCI-H460. In kind it is functional, cell-based. The method in brief:
as §1

For another experiment, the system named is HeLa. The experiment can be described thus: Cytotoxic activity against human HeLa cells by MTT method. In kind it is functional, cell-based. The procedure, abridged: as §1
Experiment [3] can be described thus: Cytotoxic activity against human BGC823 cells by MTT method. It is filed as functional, cell-based. The settings on record: BGC-823. The procedure, abridged:
as §1

As usually defined, the IC50 is the point on the concentration scale where inhibition reaches its midpoint. The low end stands for higher potency, the high end for lower potency. `CC1=C2C[C@@H]3[C@@H](C)[C@@H](O)C[C@@H](O)[C@@]3(C)C[C@@]2(O)OC1=O`: the IC50 is greater than 10 µM in the experiment on HepG2; greater than 1000 µM in experiment [1]; greater than 10 µM in the experiment with HCT-116; greater than 10 µM in experiment [2]; greater than 10 µM in the experiment with HeLa; greater than 10 µM in experiment [3].
Consider `CC(C)C1=C[C@@]23Oc4c(C(C)C)cc5c(c4O[C@]2(C(=O)C1=O)C12COC3C[C@H]1C(C)(C)C[C@H](O)C2)C12COC5C[C@H]1C(C)(C)C[C@H](O)C2` (stereo not given in full), for which the IC50 was greater than 10 µM in the experiment with HepG2; greater than 1000 µM in experiment [1]; greater than 10 µM in the experiment on HCT-116; greater than 10 µM in experiment [2]; greater than 10 µM with HeLa; greater than 10 µM in experiment [3].
Turning to `CC1=CC(=O)[C@@H](O)[C@]2(C)C[C@]3(O)OC(=O)C(C)=C3C[C@@H]12`, the IC50 in the experiment on HepG2 is greater than 10 µM; in experiment [1], 568 µM; in the experiment on HCT-116 it was greater than 10 µM; in experiment [2], greater than 10 µM; in the experiment on HeLa, greater than 10 µM; in experiment [3] it was greater than 10 µM.
Consider `COc1cccc2c1C(=O)c1c(O)c3c(c(O)c1C2=O)C[C@@](O)(C(=O)CO)C[C@@H]3O[C@H]1C[C@H](N)[C@H](O)[C@H](C)O1` [DOXORUBICIN HYDROCHLORIDE], for which the IC50 in the experiment on HepG2 stood at 0.24 µM; in experiment [2], 0.24 µM; in the experiment on HeLa, 0.72 µM; in experiment [3], 0.76 µM.
For `C[C@H]1O[C@H](O[C@H]2[C@H](O)[C@@H](O)[C@@H](O[C@H]3[C@H](O)[C@@H](O)C(O)O[C@@H]3CO)O[C@@H]2CO)[C@H](O)[C@@H](O)[C@@H]1N[C@H]1C=C(CO)[C@@H](O)[C@H](O)[C@H]1O` (stereo not given in full) [ACARBOSE], in experiment [1], 169 µM corresponded to half-maximal inhibition (IC50).
Turning to `CC(=O)O[C@@H]1C(=O)C=C(C)[C@]2(O)CC3=C(C)C(=O)O[C@@]3(O)C[C@@]12C`, the IC50 with HepG2 is greater than 10 µM; in experiment [1], 300 µM; in the experiment with HCT-116 it was greater than 10 µM; in experiment [2] it was greater than 10 µM; in the experiment on HeLa, greater than 10 µM; in experiment [3], greater than 10 µM.
In the case of `CC(=O)O[C@H]1C[C@@H](O)[C@@]2(C)C[C@@]3(O)OC(=O)C(C)=C3C[C@@H]2[C@H]1C`, the IC50 with HepG2 was greater than 10 µM; in experiment [1], greater than 1000 µM; in the experiment on HCT-116 it was greater than 10 µM; in experiment [2] it was greater than 10 µM; in the experiment with HeLa, greater than 10 µM; in experiment [3], greater than 10 µM.
Take `CC(C)c1cc2c(c(O)c1O)[C@]13CO[C@H]2C[C@H]1C(C)(C)C[C@H](O)C3`: the IC50 in the experiment on HepG2 was greater than 10 µM; in experiment [1] it was greater than 1000 µM; in the experiment with HCT-116, greater than 10 µM; in experiment [2] it was greater than 10 µM; in the experiment with HeLa it was greater than 10 µM; in experiment [3] it was greater than 10 µM.
Regarding `CC(C)C1=C[C@]23Oc4c(C(C)C)cc5c(c4O[C@@]2(C(=O)C1=O)C12COC3C[C@H]1C(C)(C)C[C@H](O)C2)C12COC5C[C@H]1C(C)(C)C[C@H](O)C2` (stereo not given in full), the concentration for half-maximal inhibition (IC50) with HepG2 was 5.2 µM; in experiment [1], greater than 1000 µM; with HCT-116, 6.3 µM; in experiment [2], 8.5 µM; with HeLa it was 5.2 µM; in experiment [3], 4.8 µM.
As for `CC(=O)O[C@@H]1C(=O)C=C(C)[C@@H]2CC3=C(C)C(=O)O[C@@]3(O)C[C@@]12C`, the IC50 in the experiment on HepG2 was greater than 10 µM; in experiment [1], greater than 1000 µM; in the experiment with HCT-116, greater than 10 µM; in experiment [2], greater than 10 µM; in the experiment on HeLa it was greater than 10 µM; in experiment [3], greater than 10 µM.
With `CC(C)C1=CC2=C(C(=O)C1=O)[C@]13CO[C@H]2C[C@H]1C(C)(C)C[C@H](O)C3`, the IC50 was greater than 10 µM with HepG2; greater than 1000 µM in experiment [1]; 7.3 µM in the experiment with HCT-116; greater than 10 µM in experiment [2]; greater than 10 µM with HeLa; greater than 10 µM in experiment [3].
In the case of `CC(=O)O[C@@H]1C[C@H](O)[C@H](C)[C@H]2CC3=C(C)C(=O)O[C@]3(O)C[C@@]21C`, the IC50 in the experiment on HepG2 is greater than 10 µM; in experiment [1] it was greater than 1000 µM; in the experiment with HCT-116, greater than 10 µM; in experiment [2], greater than 10 µM; in the experiment with HeLa it was greater than 10 µM; in experiment [3], greater than 10 µM.
